Experimental data published in ChEMBL document CHEMBL1811838, “Antimalarial activity of natural and synthetic prodiginines” (J Med Chem, 2011).
The source made the active and inactive calls. The calls are words filed in the database; no cut-off is given here.

Tests used:
[1] = tested on: Plasmodium yoelii; experiment: Antimalarial activity Plasmodium yoelii infected in CF-1 mouse assessed as reduction of parasitemia at 25 mg/kg, po qd for 3 days administered 24 hrs after infection measured after 24 hrs last dose relative to control; format: functional; design: scale not given: the % may be the effect or the level left
In short: (§1)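 Female outbred CF-1 mice infected iv (tail vein) with 5 × 10^5 P. yoelii Kenya-infected erythrocytes. Groups of five given compound or vehicle alone by gavage in caprylic/capric triglyceride once daily for 3 days starting 24 h post-infection. One day after last dose, Giemsa-stained thin smears scored microscopically for % infected erythrocytes vs untreated controls. Group mean weight day 3 vs day 0. Smear-negative mice followed; parasite-free at 28 days counted cured.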

[2] = tested on: Plasmodium falciparum; experiment: Antimalarial activity Plasmodium falciparum D6 after 72 hrs by SYBR Green I based fluorescence assay; format: functional, organism-based; conditions: D6, 72 h
In short: (§2)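 P. falciparum (D6 pansensitive; Dd2 MDR) cultured under standard conditions and grown 72 h with varying compound concentrations, chloroquine positive control or no drug, each condition in quadruplicate. Growth measured by SYBR Green I fluorescence with minor modifications; IC50 = concentration inhibiting growth by 50%.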

[3] = tested on: Mus musculus; experiment: Toxicity in Plasmodium yoelii infected CF-1 mouse assessed as temporary weight loss at 100 mg/kg, po qd for 3 days; format: organism-based; design: dose 100 mg/kg, route oral; conditions: in vivo, 72 h; in short: as §1
[4] = tested on: Plasmodium yoelii; experiment: Antimalarial activity Plasmodium yoelii infected in CF-1 mouse assessed as complete parasite clearance at 100 mg/kg, po qd for 3 days administered 24 hrs after infection measured after 24 hrs last dose; format: functional, organism-based; design: dose 100 mg/kg; in short: as §1
[5] = Toxicity in C57BL/6J mouse splenic lymphocytes after 72 hrs by Alamar blue Assay; format: cell-based; conditions: splenic lymphocyte
In short: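 Splenic lymphocytes from C57BL/6J mice washed, then stimulated with 1 μg/mL concanavalin A in RPMI/10% FBS with 50 μM β-mercaptoethanol. Seeded at 2 × 10^5 cells/well with serially diluted compound for 72 h at 37 °C, 5% CO2. Resazurin added (final 10 μM) for another 24 h; fluorescence read at ex 560/em 590 nm.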

[6] = tested on: Plasmodium falciparum; experiment: Antimalarial activity multidrug-resistant Plasmodium falciparum Dd2 after 72 hrs by SYBR Green I based fluorescence assay; format: functional, organism-based; conditions: Dd2, 72 h; in short: as §2
[7] = tested on: Plasmodium yoelii; experiment: Antimalarial activity Plasmodium yoelii infected in CF-1 mouse assessed as reduction of parasitemia at 5 mg/kg, po qd for 3 days administered 24 hrs after infection measured after 24 hrs last dose relative to control; format: functional; design: scale not given: the % may be the effect or the level left
In short: (§3)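 Female outbred CF-1 mice were infected i.v. via the tail vein with 5 × 10^5 P. yoelii Kenya-infected erythrocytes, in groups of five. Compound or vehicle alone was given by gavage in caprylic/capric triglyceride once daily for 3 days, starting 24 h post-infection. One day after the last dose, Giemsa-stained thin smears were scored by microscopy for % parasitemia versus untreated controls. Group mean weight was recorded as day 3 versus day 0.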

[8] = tested on: Mus musculus; experiment: Toxicity in Plasmodium yoelii infected CF-1 mouse assessed as weight loss at 25 mg/kg, po qd for 3 days relative to control; format: organism-based; design: dose 25 mg/kg, route oral; conditions: in vivo, 72 h; in short: as §3
[9] = tested on: Mus musculus; experiment: Toxicity in Plasmodium yoelii infected CF-1 mouse assessed as weight loss at 5 mg/kg, po qd for 3 days relative to control; format: organism-based; design: dose 5 mg/kg, route oral; conditions: in vivo, 72 h; in short: as §3

Structure (SMILES) | Activity [1] | IC50 [2] | Activity [3] | Activity [4] | IC50 [5] | IC50 [6] | Activity [7] | Activity [8] | Activity [9]
CCC1CCCCCCCCC2=N/C(=C\c3[nH]c(-c4ccc[nH]4)cc3OC)C1=C2 (configuration not stated) [METACYCLOPRODIGININE] | >99% | 1.7 nM | Toxic | Active |  |  |  |  | 
CCCc1cc(CCC2CCCCC2)c(/C=C2\N=C(c3ccc[nH]3)C=C2OC)[nH]1 | 100% | 1.7 nM |  |  | < 125 nM | 1.3 nM | 97% | 84.5% | 101.5%
CCCCCCc1cc(Cc2ccc(Cl)cc2)c(/C=C2\N=C(c3ccc[nH]3)C=C2OC)[nH]1 | 100% | 2 nM |  |  | < 125 nM | 1.8 nM | 99% | 96% | 100.3%
CCCc1cc(Cc2ccc(Cl)cc2)c(/C=C2\N=C(c3ccc[nH]3)C=C2OC)[nH]1 | 100% | 3 nM |  |  | < 125 nM | 2.6 nM | 94% | 87.6% | 102.9%
COC1=CC(c2ccc[nH]2)=N/C1=C\c1[nH]c(Cc2ccc(Cl)cc2)cc1Cc1ccc(Cl)cc1 | 100% | 6.1 nM |  |  | < 125 nM | 4.8 nM | 92% | 102.5% | 107.5%
